Source: PubChem BioAssay
Sampled rows, rich in hits. Any-hit rate of the full collection: about 2.3%.
E coli WT exp: E. coli BW25113 growth inhibition, expanded screen; AID 710; growth inhibition, % at 100 µM; OD600 absorbance; actives 0.15% (n = 98,000);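 active means growth inhibition above about 50% at one test dose, limit read from the data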;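 further: growth measured after 20 h incubation at 37 °C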
Mac1 fbg inh: CD11b/CD18-fibrinogen binding inhibition. AID 1497. K562 CD11b/CD18 adhesion to fibrinogen, ATPlite luminescence; Mn2+ added to activate the integrin. actives 0.54% (n = 93,000). inhibition, % at 10 µM. P05107+P11215;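 active means primary inhibition of 50% or more at 10 µM, then 40% or more on retest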
Ecoli tolC: blocks growth of E. coli BW25113 tolC mutant. OD615. growth inhibition, % at 10 µM (by protocol). actives 2.2% (n = 65,000). AID 573;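 active means growth inhibition at or above a cutoff equal to the mean over every tested compound plus 3 SD, cut at about 60% in these data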;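 further: growth measured after 20 h incubation at 37 °C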
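Test system: E. coli BW25113 ΔtolC::kan bacteria; incubation: 37 °C, 20 h exposure; medium: LB broth supplemented with 50 µg/mL kanamycin; read-out basis: percent growth inhibition; signal: A615 absorbance measurement; compound: 10 µM final, single dose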
Pyk2 oligo antag: Pyk2 (human) oligomerization antagonism | z-score (the deposit names both 25 µM and 10 µM) | Q14289 | actives 0.83% (n = 99,000) | Q293 cells, Pyk2 FERM NanoBiT luminescence; active compounds read low;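 active means Z-score of -3 or lower, scaled per plate to the spread of control and sample wells; inactive means z-score above -3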;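 further: negative z-score means lost luminescence so less FERM oligomerization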
Target sequence (Q14289 whole entry, looked up): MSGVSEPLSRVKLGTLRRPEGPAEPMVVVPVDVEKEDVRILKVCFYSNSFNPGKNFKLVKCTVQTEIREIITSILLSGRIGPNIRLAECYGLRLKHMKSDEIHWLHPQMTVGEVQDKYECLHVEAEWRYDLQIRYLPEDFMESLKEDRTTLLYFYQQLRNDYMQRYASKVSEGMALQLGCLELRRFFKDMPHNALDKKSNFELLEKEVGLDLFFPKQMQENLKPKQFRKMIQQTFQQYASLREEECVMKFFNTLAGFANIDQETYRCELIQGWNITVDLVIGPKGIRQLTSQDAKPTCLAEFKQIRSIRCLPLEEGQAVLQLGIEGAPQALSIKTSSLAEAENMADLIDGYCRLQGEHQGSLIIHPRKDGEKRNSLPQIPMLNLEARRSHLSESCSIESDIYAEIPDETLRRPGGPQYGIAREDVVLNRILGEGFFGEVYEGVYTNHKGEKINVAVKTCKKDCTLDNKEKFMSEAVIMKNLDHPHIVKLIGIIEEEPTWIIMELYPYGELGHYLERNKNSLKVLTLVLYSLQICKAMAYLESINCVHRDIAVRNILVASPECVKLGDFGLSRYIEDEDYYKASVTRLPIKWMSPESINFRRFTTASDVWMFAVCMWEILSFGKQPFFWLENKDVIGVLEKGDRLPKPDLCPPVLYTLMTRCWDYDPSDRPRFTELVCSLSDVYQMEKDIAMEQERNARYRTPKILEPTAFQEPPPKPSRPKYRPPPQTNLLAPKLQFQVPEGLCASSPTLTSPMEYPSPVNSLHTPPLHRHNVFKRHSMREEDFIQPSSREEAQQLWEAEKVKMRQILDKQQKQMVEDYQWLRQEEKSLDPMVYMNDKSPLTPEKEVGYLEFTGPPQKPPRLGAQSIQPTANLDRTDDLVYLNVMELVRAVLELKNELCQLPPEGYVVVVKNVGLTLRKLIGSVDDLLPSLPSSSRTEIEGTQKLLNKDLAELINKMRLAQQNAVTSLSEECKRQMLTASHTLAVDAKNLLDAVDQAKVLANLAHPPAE
Mac1 fbg enh: increases human CD11b/CD18 adhesion to fibrinogen; activation, % at 10 µM; AID 1499; K562 CD11b/CD18 adhesion to fibrinogen, ATPlite luminescence; actives 0.07% (n = 93,000); P05107+P11215;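 active means 10 µM primary screen giving 50% or more activity, confirmed by 40% or more on retest at that dose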
Numbers without * were called inactive; . = no result given.

SMILES	E coli WT exp	Mac1 fbg inh	Ecoli tolC	Pyk2 oligo antag	Mac1 fbg enh
O=c1c2c(nc3c(-c4cccc5ccccc45)c[nH]n13)CCC2	-2.0	47.1	65.4*	-0.3	-0.3
Cc1ccc(Cn2c(=O)c3c(nc4n3CCCN4Cc3ccccc3)n(C)c2=O)cc1	0.0	1.4	-9.5	-0.17	-1.1
CCN(CC)S(=O)(=O)c1ccc2[nH]cc(C(=O)NCCN3CCCCCC3)c(=O)c2c1	-1.0	3.1	-5.5	0.15	-1.9
O=S(=O)(c1cccc2cccnc12)N1CCN(c2ccccc2)CC1	1.0	1.0	.	-1.34	-4.2
CCOc1ccc(Nc2cc(C)nc(-n3nc(C)cc3C)n2)cc1	10.0	29.7	72.2*	0.87	-4.5
COc1cc(NC(=O)C2CC(=O)NC3=C2C(=O)CCC3)c(OC)cc1Cl (stereo unspecified)	6.0	.	.	0.41	.
CCOC(=O)CSc1n[nH]c(-c2ccco2)n1	2.0	-4.3	-9.0	.	1.2
O=C(CN1C(=O)C2CC=CCC2C1=O)NC1CCCc2ccccc21 (stereo unspecified)	-12.0	5.2	.	-0.74	-3.6
COc1ccc(C(=O)COC(=O)CCN=C2NS(=O)(=O)c3ccccc32)cc1OC	3.0	2.1	-5.3	1.61	-0.6
Cc1cccc(N2CCN(C(=O)c3ccc(NS(=O)(=O)c4c(C)noc4C)cc3)CC2)c1C	-12.0	-21.7	84.0*	0.34	5.5
CCN(c1ccccc1)c1ncnc2c1cnn2-c1ccccc1	-2.0	-1.0	100.0*	.	4.0
O=C(Nc1ccc(Cc2ccncc2)cc1)c1ccc(S(=O)(=O)N2CCOCC2)cc1	-12.0	92.8*	21.5	-1.7	-10.3
CC1=C(C(=O)OC2CCCC2)C(c2ccc(C)o2)C2=C(CC(c3cccs3)CC2=O)N1 (stereo unspecified)	-5.0	35.6	64.7*	-1.46	0.1
CSc1nc(N2CCOCC2)c2ccccc2n1	-3.0	-3.3	6.3	-0.34	-1.9
COc1cc(NC(=O)CSc2ncnc3c2cnn3Cc2ccccc2)cc(OC)c1	1.0	64.0*	.	-1.69	-0.4
Cc1noc(C)c1S(=O)(=O)Nc1ccc(C(=O)N2CCN(c3cccc(Cl)c3)CC2)cc1	0.0	1.6	.	0.02	-6.3
Cc1cnc(NC(=O)c2c(O)c3cccc4c3n(c2=O)CCC4)s1	-2.0	2.7	-10.0	.	-6.2
O=C(Nc1cccc(Br)c1)c1cc2ccccc2o1	4.0	-1.9	100.0*	-0.94	-5.6
O=C(CN(Cc1ccco1)C(=O)c1ccccc1)Nc1ccc(Cl)c(Cl)c1	-5.0	.	.	-3.74*	.
COc1ccc(N=C2NC(=O)S/C2=C\c2ccc(N(C)C)cc2)cc1	-21.0	-3.6	.	-3.08*	-1.0
Cc1ccc(S(=O)(=O)C(C#N)c2nc3ccccc3nc2N2CCCCC2)cc1 (stereo unspecified)	.	27.2	35.8	.	-3.5
Cc1cc([N+](=O)[O-])nn1Cc1ccc(C(=O)N/N=C/c2ccc(O)cc2O)cc1	.	.	.	-0.36	.
c1ccc(CCNc2ncnc3c2cnn3-c2ccccc2)cc1	.	.	72.5*	-1.91	.
Cc1ccc(C(=O)C[n+]2cc(-c3ccc(C)cc3)n3c2CCCCC3)cc1	14.0	53.8*	.	-0.93	-6.4
CCOC(=O)Cc1csc(NC(=O)COc2ccc(N(C)S(=O)(=O)c3ccc(C)cc3)cc2)n1	-12.0	20.8	.	-3.9*	-2.3
SMILES	E coli WT exp	Mac1 fbg inh	Ecoli tolC	Pyk2 oligo antag	Mac1 fbg enh
CN(CCCC(=O)Nc1ccncc1)S(=O)(=O)c1ccc(Cl)cc1	2.0	50.3*	-0.7	0.84	-5.9
COc1cccc(C(=O)/C=C/Nc2ccc(NC(C)=O)cc2)c1	.	-5.1	.	.	0.2
CCOC(=O)C1=Nc2ccccc2C1=[N+]=[N-]	100.0*	-32.6	8.2	0.56	15.1
Cc1ccc(-c2nc(N/N=C/c3cccc([N+](=O)[O-])c3)c3ccccc3n2)cc1	-8.0	.	.	-1.03	.
O=C(Nc1ccc(-n2nncc2-c2ccco2)cc1)c1cc2ccccc2oc1=O	-4.0	-7.3	-15.7	-0.04	168.4*
COc1cccc(C(=O)/C=C/Nc2cccc(O)c2)c1	4.0	90.7*	.	-0.76	-7.3
COc1ccc(/C=C2/C(=O)N(c3nc4ccccc4s3)N=C2CSc2ccc(Cl)cc2)cc1	.	-6.6	.	.	77.3
C#CCNc1nc(CC)nc2c1nnn2Cc1ccccc1F	-1.0	-5.1	-0.9	-1.27	-4.4
CCN(CC)c1ccc(Nc2nc(N3CCOCC3)c3ccccc3n2)cc1	7.0	65.2*	.	-0.28	-2.5
COc1ccc(OC)c2c1nc1n2CCS1	.	.	.	-0.11	.
CCOC(=O)c1[nH]c2ccc(OC)cc2c1N=CN(C)C	4.0	-2.7	2.2	0.27	-2.3
CCNc1nc2nonc2nc1NCC	10.0	3.5	1.5	0.09	1.9
CC(C)n1nc(C(=O)OCC(=O)c2c[nH]c3ccccc23)c2ccccc2c1=O	-4.0	-49.6	.	-3.65*	-0.4
COc1cccc(-c2cc(C(=O)N3CCCCC3C)no2)c1 (stereo unspecified)	4.0	.	2.1	-0.23	.
CCCc1cc(-c2[nH]ncc2-c2ccc3c(c2)OCCCO3)c(O)cc1O	15.0	29.8	100.0*	-2.54	-0.6
CN(C)c1ccc(-c2nc3ccccc3n2C)cc1	10.0	77.6*	28.4	1.46	-8.5
CCOc1ccc(S(=O)(=O)Nc2ccccc2SC)cc1	7.0	17.6	.	-1.7	-5.7
COc1ccc(-n2c(C)cc(C(=O)CN3C(=O)c4ccccc4C3=O)c2C)cc1	.	23.4	.	.	-0.4
O=C(Nc1ccccc1N1CCCC1)c1cccnc1Cl	.	.	.	-0.77	.
CCc1cccc(NC(=O)CN(c2ccc(OC)cc2)S(=O)(=O)c2c(C)n[nH]c2C)c1	-15.0	-8.6	36.9	-3.16*	2.5
Fc1ccc(C(c2ccc(F)cc2)N2CCN(C/C=C/c3ccccc3)CC2)cc1	.	.	76.1*	.	.
FC(F)C(F)(F)C(F)(F)C(F)(F)c1cc(-c2ccccc2)n[nH]1	22.0	49.3	41.8	-3.38*	-4.2
CCn1cc(C(=O)OC(C)C(=O)Nc2c(C)n(C)n(-c3ccccc3)c2=O)c(=O)c2ccc(C)nc21 (stereo unspecified)	26.0	3.7	98.8*	0.22	-9.2
CC1CC(=O)C2=C(C1)Nc1ncnn1C2c1ccccc1 (stereo unspecified)	-3.0	-0.1	-22.4	0.84	-3.9
CCCCCC/C(=N\NS(C)(=O)=O)c1ccccc1	-4.0	1.5	.	-0.12	-1.2
CCOc1ccc(S(=O)(=O)Nc2cccc(Cl)c2)cc1	.	.	73.1*	-0.8	.
COCCCNC(=O)C(=O)N/N=C/c1ccc(OCC(=O)Nc2cccc(Cl)c2C)c(OC)c1	-3.0	.	.	-0.09	.
